Experimental data: ChEMBL document CHEMBL4118181, “Investigations on small molecule inhibitors targeting the histone H3K4 tri-methyllysine binding PHD-finger of JmjC histone demethylases” (Bioorg Med Chem, 2018)
Activity calls are given as the source filed them. The calls are words filed in the database; no cut-off is given here.

Experiments:
[1] = biological target: T1, Lysine-specific demethylase 7A (Homo sapiens) (UniProt Q6ZMT4); assay: Inhibition of KDM7A (PHD-JmjC) (unknown origin) demethylation activity at 100 uM preincubated for 10 mins followed by H3(1-15)K9me2 peptide substrate addition by MALDI-TOF-MS analysis
T1 sequence (whole entry): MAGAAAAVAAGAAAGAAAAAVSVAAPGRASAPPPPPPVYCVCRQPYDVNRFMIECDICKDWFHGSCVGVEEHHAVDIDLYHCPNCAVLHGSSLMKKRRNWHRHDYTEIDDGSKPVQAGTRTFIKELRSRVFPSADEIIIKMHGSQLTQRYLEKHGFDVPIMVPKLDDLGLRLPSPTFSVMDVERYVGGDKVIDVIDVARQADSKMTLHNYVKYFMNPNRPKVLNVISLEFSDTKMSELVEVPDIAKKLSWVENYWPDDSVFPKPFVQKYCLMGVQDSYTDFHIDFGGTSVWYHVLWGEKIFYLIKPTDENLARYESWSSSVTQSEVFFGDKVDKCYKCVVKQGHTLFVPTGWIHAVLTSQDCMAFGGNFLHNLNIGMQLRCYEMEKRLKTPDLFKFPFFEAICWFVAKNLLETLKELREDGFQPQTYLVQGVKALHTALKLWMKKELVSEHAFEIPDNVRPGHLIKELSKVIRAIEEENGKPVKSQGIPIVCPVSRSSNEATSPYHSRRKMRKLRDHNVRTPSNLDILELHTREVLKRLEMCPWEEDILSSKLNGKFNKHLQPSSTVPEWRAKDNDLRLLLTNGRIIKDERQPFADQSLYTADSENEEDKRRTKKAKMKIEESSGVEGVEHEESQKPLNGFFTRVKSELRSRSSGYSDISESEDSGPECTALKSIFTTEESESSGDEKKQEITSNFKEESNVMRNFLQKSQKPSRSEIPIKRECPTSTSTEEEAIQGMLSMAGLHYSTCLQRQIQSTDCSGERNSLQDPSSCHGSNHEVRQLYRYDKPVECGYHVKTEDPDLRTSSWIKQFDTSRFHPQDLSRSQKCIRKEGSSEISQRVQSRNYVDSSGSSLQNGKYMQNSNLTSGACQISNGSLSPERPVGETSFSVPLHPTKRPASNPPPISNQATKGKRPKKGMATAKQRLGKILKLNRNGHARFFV

[2] = biological target: Histone lysine demethylase PHF8 (Homo sapiens) (UniProt Q9UPP1); assay: Displacement of C-terminally biotinylated-H3K4me3 (1 to 21 residues) peptide from KDM7B (PHD-JmjC) (unknown origin) at 100 uM preincubated for 15 mins followed by peptide addition measured after 1 hr by luminescence-based AlphaScreen assay
Histone lysine demethylase PHF8 (Homo sapiens), sequence (Q9UPP1 whole entry, the tested form may be a part): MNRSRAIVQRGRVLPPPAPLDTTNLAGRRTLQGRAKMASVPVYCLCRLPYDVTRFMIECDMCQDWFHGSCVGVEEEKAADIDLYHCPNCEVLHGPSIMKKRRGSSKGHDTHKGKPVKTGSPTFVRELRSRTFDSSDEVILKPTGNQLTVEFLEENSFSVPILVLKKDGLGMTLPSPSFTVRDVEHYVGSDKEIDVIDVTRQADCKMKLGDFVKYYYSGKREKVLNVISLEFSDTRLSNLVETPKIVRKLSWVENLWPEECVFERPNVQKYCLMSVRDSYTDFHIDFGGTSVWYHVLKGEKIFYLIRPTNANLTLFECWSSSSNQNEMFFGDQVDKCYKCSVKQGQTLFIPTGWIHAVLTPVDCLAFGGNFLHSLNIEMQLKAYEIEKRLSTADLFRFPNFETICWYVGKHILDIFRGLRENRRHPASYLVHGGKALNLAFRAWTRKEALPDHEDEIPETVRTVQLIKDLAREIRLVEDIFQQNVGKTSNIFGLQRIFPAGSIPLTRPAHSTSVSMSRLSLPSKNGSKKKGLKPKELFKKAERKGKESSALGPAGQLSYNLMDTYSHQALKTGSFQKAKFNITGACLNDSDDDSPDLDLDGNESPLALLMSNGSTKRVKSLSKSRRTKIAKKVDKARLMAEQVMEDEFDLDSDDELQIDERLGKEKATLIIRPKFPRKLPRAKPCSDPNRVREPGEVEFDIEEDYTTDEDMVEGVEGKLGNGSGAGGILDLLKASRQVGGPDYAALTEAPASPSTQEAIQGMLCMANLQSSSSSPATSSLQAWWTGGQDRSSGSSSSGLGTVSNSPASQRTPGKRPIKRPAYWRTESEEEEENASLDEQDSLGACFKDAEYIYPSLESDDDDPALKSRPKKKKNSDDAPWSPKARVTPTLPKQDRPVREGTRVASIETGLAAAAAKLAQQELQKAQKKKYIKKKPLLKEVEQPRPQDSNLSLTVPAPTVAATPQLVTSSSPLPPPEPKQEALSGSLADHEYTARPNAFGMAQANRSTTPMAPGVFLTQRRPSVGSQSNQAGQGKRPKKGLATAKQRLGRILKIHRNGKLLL

[3] = biological target: T1, Lysine-specific demethylase 7A (Homo sapiens); assay: Displacement of C-terminally biotinylated-H3K4me3 (1 to 21 residues) peptide from KDM7A (PHD-JmjC) (unknown origin) at 100 uM preincubated for 15 mins followed by peptide addition measured after 1 hr by luminescence-based AlphaScreen assay
[4] = biological target: Lysine-specific demethylase 5A (Homo sapiens) (UniProt P29375); assay: Mixed type inhibition of KDM5A (L88 to G353 residues) ARID/PHD1/2/3 deletion mutant (unknown origin) demethylation activity using H3(1-21)K4me3 peptide as substrate measured every 30 seconds over 25 mins by formaldehyde dehydrogenase coupled activity assay based Lineweaver-Burk plot analysis
Lysine-specific demethylase 5A (Homo sapiens), sequence (P29375 whole entry, the tested form may be a part): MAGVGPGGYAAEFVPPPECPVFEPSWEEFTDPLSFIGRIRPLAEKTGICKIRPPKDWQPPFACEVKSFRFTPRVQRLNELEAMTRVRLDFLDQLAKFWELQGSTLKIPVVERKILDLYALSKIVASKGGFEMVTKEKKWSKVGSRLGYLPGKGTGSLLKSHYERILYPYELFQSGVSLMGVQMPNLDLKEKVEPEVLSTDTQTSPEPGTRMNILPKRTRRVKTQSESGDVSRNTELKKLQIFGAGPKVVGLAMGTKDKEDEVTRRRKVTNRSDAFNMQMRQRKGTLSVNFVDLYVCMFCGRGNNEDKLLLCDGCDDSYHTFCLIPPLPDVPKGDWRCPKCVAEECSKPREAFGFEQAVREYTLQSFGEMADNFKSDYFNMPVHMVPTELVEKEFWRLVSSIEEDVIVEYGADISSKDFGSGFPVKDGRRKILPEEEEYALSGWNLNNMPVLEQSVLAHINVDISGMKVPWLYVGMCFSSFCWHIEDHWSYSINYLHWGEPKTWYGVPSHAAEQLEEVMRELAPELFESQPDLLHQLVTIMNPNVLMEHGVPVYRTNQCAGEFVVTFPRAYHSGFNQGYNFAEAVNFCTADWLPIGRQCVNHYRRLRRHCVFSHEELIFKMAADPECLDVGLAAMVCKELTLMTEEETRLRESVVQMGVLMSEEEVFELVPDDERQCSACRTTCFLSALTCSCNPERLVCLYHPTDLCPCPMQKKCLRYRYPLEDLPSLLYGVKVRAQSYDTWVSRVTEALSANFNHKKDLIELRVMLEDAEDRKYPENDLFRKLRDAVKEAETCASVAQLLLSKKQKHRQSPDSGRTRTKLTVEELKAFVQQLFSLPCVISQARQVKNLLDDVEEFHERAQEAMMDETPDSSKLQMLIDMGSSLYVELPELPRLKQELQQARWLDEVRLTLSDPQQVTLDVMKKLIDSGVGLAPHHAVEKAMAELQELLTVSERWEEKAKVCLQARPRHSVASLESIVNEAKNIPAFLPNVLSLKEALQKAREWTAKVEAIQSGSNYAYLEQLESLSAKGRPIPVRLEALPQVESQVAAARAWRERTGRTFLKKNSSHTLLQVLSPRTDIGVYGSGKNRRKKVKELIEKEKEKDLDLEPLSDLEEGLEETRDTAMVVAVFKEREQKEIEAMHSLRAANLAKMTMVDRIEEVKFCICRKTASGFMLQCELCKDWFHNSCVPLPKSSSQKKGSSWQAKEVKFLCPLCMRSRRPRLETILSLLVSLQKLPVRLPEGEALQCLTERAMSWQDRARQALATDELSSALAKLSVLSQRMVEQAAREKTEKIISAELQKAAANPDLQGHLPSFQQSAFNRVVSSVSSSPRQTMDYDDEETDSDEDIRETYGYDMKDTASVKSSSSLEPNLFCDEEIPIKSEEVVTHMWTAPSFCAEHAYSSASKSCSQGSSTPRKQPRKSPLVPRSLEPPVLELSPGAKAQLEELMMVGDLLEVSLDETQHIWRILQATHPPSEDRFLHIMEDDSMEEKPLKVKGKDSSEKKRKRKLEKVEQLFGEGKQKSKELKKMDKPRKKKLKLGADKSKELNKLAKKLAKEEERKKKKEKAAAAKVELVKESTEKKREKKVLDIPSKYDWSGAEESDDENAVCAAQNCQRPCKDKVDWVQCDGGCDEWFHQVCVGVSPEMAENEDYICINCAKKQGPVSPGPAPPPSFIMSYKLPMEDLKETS
Outline: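 FDH enzyme-coupled fluorescence assay of KDM5A_c2 demethylation, with formaldehyde production as the read-out. Kinetic analysis is made against the H3K4me3 substrate, and α and Ki are derived to assign the inhibition mode.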

[5] = biological target: Lysine-specific demethylase 5A (Homo sapiens) (UniProt P29375); assay: Substrate activity at KDM5A (L88 to G353 residues) ARID/PHD1/2/3 deletion mutant (unknown origin) demethylation activity assessed as formaldehyde production measured every 30 seconds over 25 mins in absence of H3K4me3

| inhibition [1] [%] | inhibition [2] | inhibition [3] | inhibition [4] | Activity [5] | SMILES |
| --- | --- | --- | --- | --- | --- |
| 100 | inactive | – | – | – | CCCCc1oc2ccccc2c1C(=O)c1cc(I)c(OCCC[N+](C)(C)C)c(I)c1 |
| 100 | inactive | – | – | – | CCCCc1oc2ccccc2c1C(=O)c1ccc(OCCCN(C)C)cc1 |
| 17 | inactive | inactive | – | – | CCCCc1oc2ccccc2c1C(=O)c1cc(I)c(OCC[N+](C)(C)C)c(I)c1 |
| 100 | – | – | Active | inactive | CCCCc1oc2ccccc2c1C(=O)c1ccc(OCCC[N+](C)(C)C)cc1 |
| 100 | – | – | – | – | Cc1oc2ccccc2c1C(=O)c1ccc(OCCC[N+](C)(C)C)cc1 |
